# Laboratory results reported in ChEMBL document CHEMBL3244402, “Branched-chain analogues of luteinizing hormone-releasing hormone” (1978).
# Active and inactive are the calls of the source. The calls are words filed in the database; no cut-off is given here. Square brackets hold non-standard residues; d marks the D form. Peptide text beside a SMILES is read from it. pGlu = O=C1CC[C@@H](C(=O)O)N1
# Experiments:
# Rattus norvegicus [1] = assay: In vivo activation of LH-RH receptor in immature rat assessed as release of follicle-stimulating hormone relative to control; type: functional
# In short: (§1)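 Immature male rats were injected sc with agonist, LH-RH or saline and followed over 0.25–4 h, with blood sampled at intervals. Serum LH was measured by double antibody radioimmunoassay and FSH by radioimmunoassay, against NIH-LH-S17 and NIAMD-rat-FSH-RP1 standards.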
# Rattus norvegicus [2] = assay: In vivo activation of LH-RH receptor in immature rat assessed as release of luteinizing hormone relative to control; type: functional; in short: as §1
# Rattus norvegicus [3] = assay: In vivo inhibition of LH-RH receptor in immature rat assessed as inhibition of LH-RH-stimulated follicle-stimulating hormone release in serum at 300 ug, sc administered 1 hr prior to LH-RH addition measured after 30 mins relative to vehicle-treated control; type: functional
# In short: (§2)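 Immature male rats received 300 μg peptide sc in 20% propylene glycol-saline, or vehicle alone. Synthetic LH-RH (200 ng) or saline was injected at the same time or later, over a 4-h period. Blood was taken 30 min after LH-RH. Serum LH and FSH were measured by radioimmunoassay (double antibody for LH), and percent inhibition of serum gonadotropin was calculated.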
# Rattus norvegicus [4] = assay: In vivo inhibition of LH-RH receptor in immature rat assessed as inhibition of LH-RH-stimulated luteinizing hormone release in serum at 300 ug, sc administered 1 hr prior to LH-RH addition measured after 30 mins relative to vehicle-treated control; type: functional; in short: as §2
# Rattus norvegicus [5] = assay: In vivo inhibition of LH-RH receptor in immature rat assessed as inhibition of LH-RH-stimulated luteinizing hormone release in serum at 300 ug, sc administered 4 hrs prior to LH-RH addition measured after 30 mins relative to vehicle-treated control; type: functional; in short: as §2
# Rattus norvegicus [6] = assay: Antiovulatory activity in Sprague-Dawley rat at 1 mg, sc administered at 12 pm on proestrous day relative to vehicle-treated control; type: functional
# In short: (§3)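 Adult female SD rats (~200 g), 14 h light/10 h dark, with vaginal smears checked daily from 14 days after arrival. Only rats with at least two successive regular 4-day cycles were used. Peptide was given sc in propylene glycol-saline on the proestrous afternoon. Rats were killed the next day and oviducts inspected for ova. Read-out was % inhibition of ovulation and ova count (±SE) in ovulating rats.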
# Rattus norvegicus [7] = assay: In vivo inhibition of LH-RH receptor in immature rat assessed as inhibition of LH-RH-stimulated follicle-stimulating hormone release in serum at 300 ug, sc administered 4 hrs prior to LH-RH addition measured after 30 mins relative to vehicle-treated control; type: functional; in short: as §2
# Rattus norvegicus [8] = assay: Antiovulatory activity in Sprague-Dawley rat at 1.5 mg, sc administered at 12 pm on proestrous day relative to vehicle-treated control; type: functional; in short: as §3
# Rattus norvegicus [9] = assay: In vivo activation of LH-RH receptor in immature rat assessed as release of follicle-stimulating hormone in serum at 50 ng, sc measured over 4 hrs by radioimmunoassay; type: functional, organism-based; in short: as §1
# Rattus norvegicus [10] = assay: In vivo activation of LH-RH receptor in immature rat assessed as release of luteinizing hormone in serum at 50 ng, sc measured over 4 hrs by double antibody radioimmunoassay; type: functional, organism-based; in short: as §1
# Rattus norvegicus [11] = assay: In vivo inhibition of LH-RH receptor in immature rat assessed as inhibition of LH-RH-stimulated luteinizing hormone release in serum at 300 ug, sc administered 0.5 hrs prior to LH-RH addition measured after 30 mins relative to vehicle-treated control; type: functional; in short: as §2
# Rattus norvegicus [12] = assay: In vivo inhibition of LH-RH receptor in immature rat assessed as inhibition of LH-RH-stimulated luteinizing hormone release in serum at 300 ug, sc administered 2 hrs prior to LH-RH addition measured after 30 mins relative to vehicle-treated control; type: functional; in short: as §2
# Rattus norvegicus [13] = assay: Antiovulatory activity in Sprague-Dawley rat at 1.5 mg, sc administered at 9 am on proestrous day relative to vehicle-treated control; type: functional
Compound,inhibition (INH) (Rattus norvegicus [3]) [%],inhibition (INH) (Rattus norvegicus [4]) [%],inhibition (INH) (Rattus norvegicus [5]) [%],inhibition (INH) (Rattus norvegicus [6]) [%],inhibition (INH) (Rattus norvegicus [7]) [%],also measured
CC(C)C[C@H](NC(=O)[C@@H](CCCCN)NC(=O)[C@H](Cc1ccc(O)cc1)NC(=O)[C@H](CO)NC(=O)[C@H](Cc1c[nH]c2ccccc12)NC(=O)[C@H](Cc1cnc[nH]1)NC(=O)[C@@H]1CCC(=O)N1)C(=O)N[C@@H](CCCNC(=N)N)C(=O)N1CCC[C@H]1C(=O)NCC(N)=O,–,–,–,–,–,Activity (Rattus norvegicus [1]): 300%; Activity (Rattus norvegicus [2]): 300%
CC(C)C[C@H](NC(=O)[C@@H](CCCCN)NC(=O)[C@H](Cc1ccc(O)cc1)NC(=O)[C@H](CO)NC(=O)[C@@H](Cc1c[nH]c2ccccc12)NC(=O)[C@@H](Cc1ccccc1)NC(=O)[C@@H]1CCC(=O)N1)C(=O)N[C@@H](CCCNC(=N)N)C(=O)N1CCC[C@H]1C(=O)NCC(N)=O ([pGlu][dF][dW]SY[dK]LRPG-NH2),37,36,38,0,18,–
COc1ccc2c(c1)c(CC(=O)NCCCC[C@@H](NC(=O)[C@H](Cc1ccc(O)cc1)NC(=O)[C@H](CO)NC(=O)[C@@H](Cc1c[nH]c3ccccc13)NC(=O)[C@@H](Cc1ccccc1)NC(=O)[C@@H]1CCC(=O)N1)C(=O)N[C@@H](CC(C)C)C(=O)N[C@@H](CCCNC(=N)N)C(=O)N1CCC[C@H]1C(=O)NCC(N)=O)c(C)n2C(=O)c1ccc(Cl)cc1,0,7,0,–,0,inhibition (INH) (Rattus norvegicus [8]): 0%
CC(C)C[C@H](NC(=O)CNC(=O)[C@H](Cc1ccc(O)cc1)NC(=O)[C@H](CO)NC(=O)[C@H](Cc1c[nH]c2ccccc12)NC(=O)[C@H](Cc1cnc[nH]1)NC(=O)[C@@H]1CCC(=O)N1)C(=O)N[C@@H](CCCNC(=N)N)C(=O)N1CCC[C@H]1C(=O)NCC(N)=O,–,–,–,–,–,Activity (Rattus norvegicus [9]): Active; Activity (Rattus norvegicus [10]): Active
CC(=O)Oc1ccccc1C(=O)NCCCC[C@@H](NC(=O)[C@H](Cc1ccc(O)cc1)NC(=O)[C@H](CO)NC(=O)[C@@H](Cc1c[nH]c2ccccc12)NC(=O)[C@@H](Cc1ccccc1)NC(=O)[C@@H]1CCC(=O)N1)C(=O)N[C@@H](CC(C)C)C(=O)N[C@@H](CCCNC(=N)N)C(=O)N1CCC[C@H]1C(=O)NCC(N)=O,23,57,18,–,13,inhibition (INH) (Rattus norvegicus [8]): 11%
CC(C)C[C@H](NC(=O)[C@@H](CCCCNC(=O)c1ccccc1)NC(=O)[C@H](Cc1ccc(O)cc1)NC(=O)[C@H](CO)NC(=O)[C@@H](Cc1c[nH]c2ccccc12)NC(=O)[C@@H](Cc1ccccc1)NC(=O)[C@@H]1CCC(=O)N1)C(=O)N[C@@H](CCCNC(=N)N)C(=O)N1CCC[C@H]1C(=O)NCC(N)=O,–,–,0,11,–,inhibition (INH) (Rattus norvegicus [11]): 76%; inhibition (INH) (Rattus norvegicus [12]): 40%
CC(C)C[C@H](NC(=O)[C@@H](Cc1ccccc1)NC(=O)[C@H](Cc1ccc(O)cc1)NC(=O)[C@H](CO)NC(=O)[C@@H](Cc1c[nH]c2ccccc12)NC(=O)[C@@H](Cc1ccccc1)NC(=O)[C@@H]1CCC(=O)N1)C(=O)N[C@@H](CCCNC(=N)N)C(=O)N1CCC[C@H]1C(=O)NCC(N)=O,65,84,52,83,77,inhibition (INH) (Rattus norvegicus [13]): 67%
CC(C)C[C@H](NC(=O)[C@@H](CCCCNC(=O)[C@H](Cc1ccc(O)cc1)NC(=O)[C@H](CO)NC(=O)[C@@H](Cc1c[nH]c2ccccc12)NC(=O)[C@@H](Cc1ccccc1)NC(=O)[C@@H]1CCC(=O)N1)NC(=O)[C@H](Cc1ccc(O)cc1)NC(=O)[C@H](CO)NC(=O)[C@@H](Cc1c[nH]c2ccccc12)NC(=O)[C@@H](Cc1ccccc1)NC(=O)[C@@H]1CCC(=O)N1)C(=O)N[C@@H](CCCNC(=N)N)C(=O)N1CCC[C@H]1C(=O)NCC(N)=O,43,62,47,73,41,inhibition (INH) (Rattus norvegicus [13]): 50%
